Laboratory results from ChEMBL document CHEMBL1123901, “Inhibition of delayed hypersensitivity reactions by cinnamyl 1-thioglycosides” (J Med Chem, 1987).

Key:
Format in all cases: functional
[1] = organism: Cavia porcellus; experiment: [3H]-Thymidine uptake was determined by liquid scintillation spectroscopy in ovalbumin (OVA) pulsed compound 2 treated Macrophages
Method in brief: (§1)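 Guinea pig PELs and irradiated (2100 rads) exudate macrophages were each preincubated with compound (1 mM or 500 μM, depending on agent) for 18 h at 37 °C, then washed. Macrophages were pulsed with OVA 100 μg/mL for 1 h at 37 °C and washed. Cells were viability-adjusted by trypan blue and mixed, with or without OVA 10 μg/mL. Culture ran 72 h at 37 °C with [3H]thymidine read by scintillation, as mean Δcpm × 10^-3.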

[2] = organism: Cavia porcellus; experiment: [3H]thymidine uptake was determined by liquid scintillation spectroscopy in ovalbumin pulsed Macrophages
Method in brief: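 Pretreatment protocol. Strain 2 female guinea pigs immunized with OVA in CFA (100 μg OVA; 0.1 mL/foot); mineral oil given ip at day 14, peritoneal exudate collected 4 days later. Nylon-wool-enriched T cells (PELs) and irradiated (2100 rads) exudate macrophages each incubated with sugar derivative 18 h at 37 °C, then washed. Macrophages pulsed with OVA 100 μg/mL for 1 h at 37 °C and washed. Viability adjusted by trypan blue; populations mixed and cultured 72 h at 37 °C. [3H]thymidine (1 μCi) added 18-24 h before harvest; read by liquid scintillation as mean Δcpm ×10^-3.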

[3] = organism: Cavia porcellus; experiment: Effect on guinea pig T cell proliferation was tested by measuring the incorporation of [3H]-thymidine uptake at the concentration of 0 uM
Method in brief: (§2)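 Strain 2 female guinea pigs were immunized with 100 μg OVA in CFA split over the footpads. At day 14 they received mineral oil ip, and the exudate was collected 4 days later. T cells were enriched on nylon wool. 2×10^5 cells per well were cultured with 10% irradiated (2100 rads) exudate cells, OVA (10 μg/mL) and compound, for 72 h at 37 °C in 5% CO2. [3H]thymidine (1 μCi) was added 18-24 h before harvest. Triplicate wells; mean Δcpm ± SD.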

[4] = organism: Cavia porcellus; experiment: Inhibitory activity against [3H]thymidine uptake by cinnamyl 1-thioglycosides in guinea pig T cell proliferation; method in brief: as §2
[5] = organism: Cavia porcellus; experiment: Effect on guinea pig T cell proliferation was tested by measuring the incorporation of [3H]thymidine uptake at the concentration of 10 uM; method in brief: as §2
[6] = organism: Cavia porcellus; experiment: Effect on guinea pig T cell proliferation was tested by measuring the incorporation of [3H]-thymidine uptake at the concentration of 100 uM; method in brief: as §2
[7] = organism: Cavia porcellus; experiment: Effect on guinea pig T cell proliferation was tested by measuring the incorporation of [3H]thymidine uptake at the concentration of 1000 uM; method in brief: as §2
[8] = organism: Cavia porcellus; experiment: Effect on guinea pig T cell proliferation was tested by measuring the incorporation of [3H]thymidine uptake at the concentration of 500 uM; method in brief: as §2
[9] = organism: Cavia porcellus; experiment: Effect on guinea pig T cell proliferation was tested by measuring the incorporation of [3H]thymidine uptake at the concentration of 750 uM; method in brief: as §2
[10] = organism: Cavia porcellus; experiment: [3H]-Thymidine uptake was determined by liquid scintillation spectroscopy in compound 21 treated Macrophages pretreated with 500 uM of 21 at 37 degree C for 18 h; method in brief: as §1
[11] = organism: Cavia porcellus; experiment: [3H]-Thymidine uptake was determined by liquid scintillation spectroscopy in 21 pretreated OVA pulsed Macrophages plus OVA (10 ug/mL) pretreated with 500 uM of 21 at 37 degree C for 18 h; method in brief: as §1
[12] = organism: Cavia porcellus; experiment: [3H]thymidine uptake was determined by liquid scintillation spectroscopy in 3 treated Macrophages plus OVA (10 ug/mL); method in brief: as §1
[13] = organism: Cavia porcellus; experiment: [3H]thymidine uptake was determined by liquid scintillation spectroscopy in Macrophages; method in brief: as §1
[14] = organism: Cavia porcellus; experiment: [3H]-Thymidine uptake was determined by liquid scintillation spectroscopy in Macrophages pretreated with 500 uM 21 at 37 degree C for 18 h; method in brief: as §1
[15] = organism: Cavia porcellus; experiment: [3H]-Thymidine uptake was determined by liquid scintillation spectroscopy in OVA pulsed Macrophages pretreated with 500 uM of 21 at 37 degree C for 18 h; method in brief: as §1
[16] = organism: Cavia porcellus; experiment: [3H]thymidine uptake was determined by liquid scintillation spectroscopy in OVA pulsed compound 21 pretreated Macrophages pretreated with 500 uM of 21 at 37 degree C for 18 h; method in brief: as §1
[17] = organism: Cavia porcellus; experiment: [3H]-Thymidine uptake was determined by liquid scintillation spectroscopy in compound 21 pretreated Macrophages plus OVA (ug/mL) pretreated with 500 uM of 21 at 37 degree C for 18 h; method in brief: as §1
[18] = organism: Cavia porcellus; experiment: [3H]thymidine uptake was determined by liquid scintillation spectroscopy in compound 21 pretreated OVA pulsed Macrophages plus OVA (10 ug/mL); method in brief: as §1
[19] = organism: Cavia porcellus; experiment: [3H]thymidine uptake was determined by liquid scintillation spectroscopy in compound 2 treated Macrophages; method in brief: as §1
[20] = organism: Cavia porcellus; experiment: Effect on guinea pig T cell proliferation was tested by measuring the incorporation of [3H]thymidine uptake at the concentration of 250 uM; method in brief: as §2

## CC1OC(SC/C=C/c2ccccc2)C(O)C(O)C1O (stereo in doubt; 21)
[1]
  Delta cpm x10e-3: 13.97
[2]
  Delta cpm x10e-3: 45.43
[3]
  Activity: 89.1 Δcpm x10e-3
[4]; t-cell
  IC50: 102 µM
[5]
  Activity: 86.5 Δcpm x10e-3
[6]
  Activity: 66.3 Δcpm x10e-3
[7]
  Activity: 0 Δcpm x10e-3
[8]
  Activity: 0.11 Δcpm x10e-3
[9]
  Activity: 0 Δcpm x 10^-3
[10]
  Delta cpm x10e-3: 1.62
[11]
  Delta cpm x10e-3: 3.82
[12]
  Delta cpm x10e-3: 14.22
[13]
  Delta cpm x10e-3: 1.46
[14]
  Delta cpm x10e-3: 1.34
[15]
  Delta cpm x10e-3: 29.03
[16]
  Delta cpm x10e-3: 2.63
[17]
  Delta cpm x10e-3: 2.63
[18]
  Delta cpm x10e-3: 11.14
[19]
  Delta cpm x10e-3: 2.26
[20]
  Activity: 26.7 Δcpm x10e-3

## NCC1OC(SC/C=C/c2ccccc2)C(O)C(O)C1O (stereo not given)
[3]
  Activity: 81 Δcpm x10e-3
[5]
  Activity: 120 Δcpm x10e-3
[6]
  Activity: 101 Δcpm x10e-3
[7]
  Activity: 0.01 Δcpm x10e-3
[8]
  Activity: 1.23 Δcpm x10e-3
[9]
  Activity: 0.02 Δcpm x 10^-3
[20]
  Activity: 71.1 Δcpm x10e-3

## COCC1OC(SC/C=C/c2ccccc2)C(O)C(O)C1O (stereo not given)
[3]
  Activity: 88 Δcpm x10e-3
[4]; Cavia porcellus, T-cell, 72 h
  IC50: 41 µM
[5]
  Activity: 97 Δcpm x10e-3
[6]
  Activity: 36.2 Δcpm x10e-3
[7]
  Activity: 0 Δcpm x10e-3
[8]
  Activity: 0 Δcpm x10e-3
[9]
  Activity: 0 Δcpm x 10^-3
[20]
  Activity: 1.23 Δcpm x10e-3
